Holding throughout (type): cell-based
For assay [1], the target named is T1, von Hippel-Lindau disease tumor suppressor/Mitogen-activated protein kinase kinase kinase 11 (Homo sapiens, UniProt Q16584+P40337). Briefly: PROTAC activity at VHL/DOX-inducible MLK3 (unknown origin) overexpressed in human HCC1806 cells assessed as protein degradation at 0.25 to 1 uM measured after 24 hrs by immunoblot analysis. As to conditions: dose 0.25-1 µM. On the technique in general: Immunoblotting shows a protein as a band on a membrane.
T1 sequence (P40337 whole entry, looked up): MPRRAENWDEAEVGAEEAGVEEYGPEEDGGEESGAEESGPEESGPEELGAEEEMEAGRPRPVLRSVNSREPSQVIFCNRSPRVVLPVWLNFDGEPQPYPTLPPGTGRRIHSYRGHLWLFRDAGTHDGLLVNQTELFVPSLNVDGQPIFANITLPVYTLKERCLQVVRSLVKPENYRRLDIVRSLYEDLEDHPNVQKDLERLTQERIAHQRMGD
T1 sequence (Q16584 whole entry, looked up): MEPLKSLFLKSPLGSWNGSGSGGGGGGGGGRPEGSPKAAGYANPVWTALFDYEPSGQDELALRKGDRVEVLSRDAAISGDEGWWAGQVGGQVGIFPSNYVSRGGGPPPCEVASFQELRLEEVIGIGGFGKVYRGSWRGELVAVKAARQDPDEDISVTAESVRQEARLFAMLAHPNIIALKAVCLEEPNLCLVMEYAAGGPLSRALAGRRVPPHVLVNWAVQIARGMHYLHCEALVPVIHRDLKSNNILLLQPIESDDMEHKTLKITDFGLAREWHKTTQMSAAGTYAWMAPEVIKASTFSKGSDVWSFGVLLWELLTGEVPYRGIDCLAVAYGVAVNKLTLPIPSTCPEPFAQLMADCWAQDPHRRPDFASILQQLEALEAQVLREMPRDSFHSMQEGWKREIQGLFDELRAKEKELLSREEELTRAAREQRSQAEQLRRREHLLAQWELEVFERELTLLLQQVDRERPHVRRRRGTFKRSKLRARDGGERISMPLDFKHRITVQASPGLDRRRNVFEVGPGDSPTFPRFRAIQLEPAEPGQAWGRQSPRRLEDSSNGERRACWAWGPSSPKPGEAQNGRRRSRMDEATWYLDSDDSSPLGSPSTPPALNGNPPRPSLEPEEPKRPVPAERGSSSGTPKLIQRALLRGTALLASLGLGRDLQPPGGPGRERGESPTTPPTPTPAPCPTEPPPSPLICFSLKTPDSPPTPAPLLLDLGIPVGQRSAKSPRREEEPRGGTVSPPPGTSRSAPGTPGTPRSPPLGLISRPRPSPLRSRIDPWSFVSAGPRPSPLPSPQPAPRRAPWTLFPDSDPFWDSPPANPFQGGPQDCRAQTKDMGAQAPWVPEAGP

In assay [2] the target is T1, von Hippel-Lindau disease tumor suppressor/Mitogen-activated protein kinase kinase kinase 11. As to the kind of experiment: PROTAC activity at VHL/MLK3 in human MDA-MB-468 cells assessed as protein degradation at 1 uM measured after 24 hrs by immunoblot analysis. The procedure, abridged: (§1)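 MCF-7 and MDA-MB-468 cells were treated for 24 h across 0.1–5 μM, with DMSO as control. MLK3 was immunoblotted and quantified as percent remaining versus concentration, from which DC50 and Dmax were derived.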

Assay [3] shares this target. Briefly: PROTAC activity at VHL/MLK3 in human MCF7 cells assessed as protein degradation at 1 uM measured after 24 hrs by immunoblot analysis. The method, boiled down: as §1
For assay [4], the target named is Mitogen-activated protein kinase kinase kinase 11 (Homo sapiens) (UniProt Q16584). Briefly: Induction of degradation of DOX-inducible MLK3 (unknown origin) overexpressed in human MCF7 cells at 0.5 to 1 uM measured after 24 hrs by immunoblot analysis. As to conditions: dose 0.5-1 µM.
Mitogen-activated protein kinase kinase kinase 11 (Homo sapiens), sequence (Q16584 whole entry, looked up): as above
Assay [5] has the same target. As to the kind of experiment: Induction of degradation of DOX-inducible MLK3 (unknown origin) overexpressed in human MDA-MB-468 cells at 0.5 to 1 uM measured after 24 hrs by immunoblot analysis. As to conditions: dose 0.5-1 µM.

Our source for the Activity values is ChEMBL document CHEMBL5579886, “Selective Degradation of MLK3 by a Novel CEP1347-VHL-02 PROTAC Compound Limits the Oncogenic Potential of TNBC” (J Med Chem, 2024).

Molecules are shown by their SMILES. Active and inactive are the calls of the source. The calls are words filed in the database; no cut-off is given here.

`CCSCc1ccc2c(c1)c1c3c(c4c5cc(CSCC)ccc5n5c4c1n2[C@H]1C[C@](O)(C(=O)NCCOCCOCCOCC(=O)N[C@H](C(=O)N2C[C@@H](O)C[C@H]2C(=O)N[C@@H](C)c2ccc(-c4scnc4C)cc2)C(C)(C)C)[C@]5(C)O1)CNC3=O`: the outcome in assay [1], in assay [2] and in assay [3] was inactive.
With `CCSCc1ccc2c(c1)c1c3c(c4c5cc(CSCC)ccc5n5c4c1n2[C@H]1C[C@](O)(C(=O)OC)[C@]5(C)O1)CNC3=O`, the outcome in assay [4] and in assay [5] was inactive.
